Data: ChEMBL document CHEMBL1144664, “Design, synthesis, and SAR of new pyrrole-oxindole progesterone receptor modulators leading to 5-(7-fluoro-3,3-dimethyl-2-oxo-2,3-dihydro-1H-indol-5-yl)-1-methyl-1H-pyrrole-2-carbonitrile (WAY-255348)” (J Med Chem, 2008)
Activity calls are given as the source filed them. The calls are words filed in the database; no cut-off is given here.

Experiments:
[1] = Stability in cynomolgus monkey liver microsome assessed as half life; format: ADME, Macaca fascicularis; conditions: liver microsomes
Method in brief: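 Female rat, cynomolgus monkey and human liver microsome stability; half-life (min) reported.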

[2] = AUC (0 to infinity) in Sprague-Dawley rat at 5 mg/kg, po; format: ADME, organism-based; design: time infinity, dose 5 mg/kg, route oral; conditions: plasma
[3] = biological target: T1, Glucocorticoid receptor (Homo sapiens) (UniProt P04150); test: Antagonist activity at human GR ligand binding domain expressed in african green monkey COS7 cells in presence of Dexamethasone by Gal4 hybrid assay; format: cell-based; conditions: COS-7
T1 sequence (whole entry): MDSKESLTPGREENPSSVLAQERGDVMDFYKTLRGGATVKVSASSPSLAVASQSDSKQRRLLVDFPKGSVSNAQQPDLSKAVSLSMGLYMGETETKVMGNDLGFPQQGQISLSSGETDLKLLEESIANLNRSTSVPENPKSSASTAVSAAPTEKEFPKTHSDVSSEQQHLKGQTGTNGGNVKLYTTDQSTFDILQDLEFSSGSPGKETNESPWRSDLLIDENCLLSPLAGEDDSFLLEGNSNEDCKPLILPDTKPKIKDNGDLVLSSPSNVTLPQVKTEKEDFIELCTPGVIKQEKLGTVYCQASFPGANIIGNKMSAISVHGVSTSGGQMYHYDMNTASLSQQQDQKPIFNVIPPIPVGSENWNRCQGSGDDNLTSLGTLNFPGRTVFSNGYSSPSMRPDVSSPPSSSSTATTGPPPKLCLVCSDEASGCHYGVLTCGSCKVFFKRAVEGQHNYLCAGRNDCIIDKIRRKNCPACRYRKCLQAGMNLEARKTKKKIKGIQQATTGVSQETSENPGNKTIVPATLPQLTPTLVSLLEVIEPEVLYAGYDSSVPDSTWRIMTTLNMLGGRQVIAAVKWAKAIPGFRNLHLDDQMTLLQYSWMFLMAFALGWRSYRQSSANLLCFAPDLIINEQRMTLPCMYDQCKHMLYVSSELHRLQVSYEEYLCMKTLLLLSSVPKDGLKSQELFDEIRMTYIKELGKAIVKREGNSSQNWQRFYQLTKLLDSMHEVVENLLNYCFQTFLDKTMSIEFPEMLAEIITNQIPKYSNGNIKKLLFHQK

[4] = biological target: T2, Mineralocorticoid receptor (Homo sapiens, UniProt P08235); test: Antagonist activity at human MR ligand binding domain expressed in african green monkey COS7 cells in presence of aldosterone by Gal4 hybrid assay; format: cell-based, COS-7
T2 sequence (P08235 whole entry): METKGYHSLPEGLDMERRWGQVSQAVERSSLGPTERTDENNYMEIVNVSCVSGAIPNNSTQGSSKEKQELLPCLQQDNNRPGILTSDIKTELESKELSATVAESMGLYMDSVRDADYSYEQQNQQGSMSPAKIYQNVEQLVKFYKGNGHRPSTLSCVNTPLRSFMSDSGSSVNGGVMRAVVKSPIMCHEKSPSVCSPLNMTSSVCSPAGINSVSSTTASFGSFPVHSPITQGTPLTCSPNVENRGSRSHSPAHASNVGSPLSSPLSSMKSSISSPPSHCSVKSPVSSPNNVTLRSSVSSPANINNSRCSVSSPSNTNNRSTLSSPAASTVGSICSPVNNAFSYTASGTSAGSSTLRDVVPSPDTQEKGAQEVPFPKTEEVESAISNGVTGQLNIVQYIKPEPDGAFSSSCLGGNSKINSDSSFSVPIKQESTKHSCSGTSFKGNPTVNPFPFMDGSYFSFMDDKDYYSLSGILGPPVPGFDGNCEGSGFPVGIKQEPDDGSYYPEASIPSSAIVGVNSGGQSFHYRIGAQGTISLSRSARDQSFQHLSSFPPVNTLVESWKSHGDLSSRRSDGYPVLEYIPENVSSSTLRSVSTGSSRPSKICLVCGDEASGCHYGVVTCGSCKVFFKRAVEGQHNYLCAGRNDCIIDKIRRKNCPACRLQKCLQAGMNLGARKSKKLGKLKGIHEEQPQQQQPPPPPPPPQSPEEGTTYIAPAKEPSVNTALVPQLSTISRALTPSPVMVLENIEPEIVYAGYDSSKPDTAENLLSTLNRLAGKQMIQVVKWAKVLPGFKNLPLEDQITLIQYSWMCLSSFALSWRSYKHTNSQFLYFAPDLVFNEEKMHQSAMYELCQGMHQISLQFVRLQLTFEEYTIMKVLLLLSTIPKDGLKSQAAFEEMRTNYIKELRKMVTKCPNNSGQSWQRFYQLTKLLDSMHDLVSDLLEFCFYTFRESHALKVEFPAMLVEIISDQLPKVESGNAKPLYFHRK
Method in brief: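 Gal4-steroid receptor LBD fusion plasmid plus GAL4_UAS (5 copies, E1b TATA)-luciferase reporter, 50 ng/well each, transfected 16 h into COS-7 cells grown in phenol red-free DMEM with 10% charcoal/dextran-treated FBS. Compound treatment 20 h, then luciferase read-out. Antagonist mode uses 3 nM aldosterone (hMR) or 5 nM 17β-estradiol (hER). Values are the average of at least duplicate determinations.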

[5] = AUC (0 to infinity) in Sprague-Dawley rat at 1 mg/kg, iv; format: ADME, organism-based; design: time infinity, dose 1 mg/kg, route intravenous; conditions: plasma
[6] = Plasma clearance in cynomolgus monkey at 1 mg/kg, iv; format: ADME, organism-based, Macaca fascicularis; design: dose 1 mg/kg, route intravenous

Cn1c(C#N)ccc1-c1cc(F)c2c(c1)C(C)(C)C(=O)N2
half-life [1]: 19 min
AUC(0-inf) [2]: 7150 ng·h/mL
Activity [3]: inactive
IC50 [4]: 3.7 µM
AUC(0-inf) [5]: 4650 ng·h/mL
clearance [6]: 7 mL/min/kg
